Structures are written as SMILES.

Holding throughout (assay type): functional
In assay [1] the test system is Escherichia coli. The experiment in a line: Potency index, ratio of MBC to MIC for Escherichia coli W4573. An outline of the steps: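 MBC/MIC ratio. MIC: CLSI broth microdilution, 10⁵ CFU/mL in CAMH broth, 24 h at 37 °C, OD600, 90% inhibition. MBC: well aliquots plated on tryptic soy agar, counted after 24 h, 3-log CFU reduction. Ratio 1–2 read as bactericidal, ≥8 as bacteriostatic.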

The test system of assay [2] is Escherichia coli. The experiment in a line: Antimicrobial activity against Escherichia coli W4573 incubated for 24 hrs in broth followed by colony transfer to tryptic soy agar for further 24 hrs incubation. As to conditions: W4573, 24 h. Summed up:
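MBC: broth microdilution as for MIC (10⁵ CFU/mL, CAMH broth, 24 h, 37 °C). Aliquots from wells were then plated on tryptic soy agar and colonies counted after 24 h. MBC taken as the lowest concentration giving a 3-log CFU reduction.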

Assay [3] deals with Escherichia coli. The experiment in a line: Antimicrobial activity against Escherichia coli W4573 incubated for 24 hrs by broth microdilution method. As to conditions: W4573, 24 h. An outline of the steps: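 CLSI broth microdilution. Log-phase bacteria at 10⁵ CFU/mL were exposed to 2-fold serial dilutions (64 to 0.016 μg/mL) in cation-adjusted Mueller-Hinton broth, 5% defibrinated sheep blood added for Streptococcus. Incubated aerobically 24 h at 37 °C. Growth read as OD600; MIC taken as the lowest concentration giving 90% growth inhibition.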

Take `NC[C@@H]1O[C@H](O[C@H]2[C@@H](O)[C@H](O[C@@H]3[C@@H](O)[C@H](N)C[C@H](N)[C@H]3O[C@H]3O[C@H](CN)[C@@H](O)[C@H](O)[C@H]3N)O[C@@H]2CO)[C@H](N)[C@@H](O)[C@@H]1O.O.O=S(=O)(O)O` [NEOMYCIN TRISULFATE HYDRATE]: in assay [1], the Ratio is reported as 2. In assay [2], this molecule returned an MBC of 2 µg/mL. In assay [3], this molecule returned an MIC of 1 µg/mL.
